Experimental data from ChEMBL document CHEMBL5661977, “BI 6727, a Polo-like kinase inhibitor with improved pharmacokinetic profile and broad antitumor activity” (Clin Cancer Res, 2009).
Activity calls are given as the source filed them. The rule behind the calls is not given here.

Columns and labels:
[1] = test system: HCT-116; experiment: Antimitotic activity against human HCT-116 cells assessed as inhibition of cell proliferation incubated for 72 hrs by Alamar blue based fluorescence spectrophotometric analysis; assay type: functional; conditions: HCT-116, 72 h
In short: (§1)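 Cancer cell lines were cultured per supplier instructions and exposed to various inhibitor concentrations for 72 h. Growth was read as Alamar blue conversion by fluorescence. EC50 (50% growth inhibition) was extrapolated from the dose-response curve fit.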

[2] = test system: Granta-519; experiment: Antimitotic activity against human Granta-519 cells assessed as inhibition of cell proliferation incubated for 72 hrs by Alamar blue based fluorescence spectrophotometric analysis; assay type: functional; conditions: Granta-519, 72 h; in short: as §1
[3] = test system: HL-60; experiment: Antimitotic activity against human HL-60 cells assessed as inhibition of cell proliferation incubated for 72 hrs by Alamar blue based fluorescence spectrophotometric analysis; assay type: functional; conditions: HL-60, 72 h; in short: as §1
[4] = test system: NCI-H460; experiment: Antimitotic activity against human NCI-H460 cells assessed as G2-M arrest with apoptosis at 100 nmol/L incubated for 24 hrs by PI staining based flow cytometric analysis; assay type: functional, cell-based
In short: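 Log-phase NCI-H460 cells were treated with 0.1% DMSO or inhibitor (dose series for 24 h; 100 nmol/L time course at 0, 24, 48, 72 h). Cells were fixed in 80% ethanol, permeabilized with 0.25% Triton X-100 for 5 min, then given 0.1% RNase plus 10 µg/mL propidium iodide for 20 min at RT. DNA content was read by flow cytometry.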

[5] = test system: NCI-H460; experiment: Induction of apoptosis in human NCI-H460 cells assessed as conversion of cleaved PRAP protein to fragment at 100 nmol/L incubated for 48 hrs by westernblot analysis; assay type: functional, cell-based
In short: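 Exponentially growing NCI-H460 cells treated with compound or DMSO control for 24 or 48 h, then harvested. Cleaved PARP fragment detected by Western blot.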

[6] = Cmax in Wistar rat at 10 mg/kg, iv by HPLC-MS/MS analysis; assay type: ADME, organism-based; conditions: in vivo
In short: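 Male Wistar Crl:WI (Han) rats, n = 4, given a single 5-min i.v. infusion. BI 6727 measured in EDTA plasma at various times after the infusion started, by HPLC-MS/MS with internal standard. Parameters came from noncompartmental analysis. Terminal half-life was taken from the last two time points after i.v. dosing.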

[7] = Tmax in Wistar rat at 30 mg/kg, po by HPLC-MS/MS analysis; assay type: ADME, organism-based; conditions: in vivo
In short: (§2)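 Single oral gavage of BI 6727 suspended in 0.5% hydroxyethyl-cellulose (10 mL/kg) to female nude mice or male Wistar rats. EDTA plasma levels measured over time by HPLC-MS/MS with internal standard. AUC0-24 by trapezoidal rule. Parameters from noncompartmental analysis.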

[8] = Oral bioavailability in Wistar rat at 30 mg/kg by HPLC-MS/MS analysis; assay type: ADME, organism-based; conditions: in vivo; in short: as §2
[9] = Half life in BomTac:NMRI-Foxn1nu mouse at 35 mg/kg, iv by HPLC-MS/MS analysis; assay type: ADME, organism-based; conditions: in vivo
In short: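 Female nude mice, n = 3, single i.v. dose (vehicle 0.1 N HCl diluted with 0.9% NaCl, 10 mL/kg). BI 6727 measured in EDTA plasma at several times by HPLC-MS/MS with internal standard. Parameters came from noncompartmental analysis. Terminal half-life was taken from the last two time points after i.v. dosing.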

[10] = Tmax in BomTac:NMRI-Foxn1nu mouse at 50 mg/kg, po by HPLC-MS/MS analysis; assay type: ADME, organism-based; conditions: in vivo; in short: as §2
[11] = Oral bioavailability in BomTac:NMRI-Foxn1nu mouse at 50 mg/kg by HPLC-MS/MS analysis; assay type: ADME, organism-based; conditions: in vivo; in short: as §2
[12] = Oral bioavailability in dog by HPLC-MS/MS analysis; assay type: ADME, organism-based, Canis lupus familiaris; conditions: in vivo
[13] = test system: HCT-116; experiment: Antitumor activity against human HCT-116 cells xenografted in BomTac:NMRI-Foxn1nu mouse assessed as T/C at 20 mg/kg, iv administered twice a week upto 6 weeks relative to control; assay type: functional
In short: (§3)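 Female nude mice bore s.c. HCT 116 (2×10^6 cells), NCI-H460 (1×10^6 cells) or serially transplanted CXB1 tumor pieces. At ~50–100 mm³, mice were randomized into groups of 10 and dosed i.v. (0.1 N HCl/saline) or by gavage (0.5% hydroxyethyl-cellulose) at 10 mL/kg. Calipers read thrice weekly, volume = length×width²×π/6. T/C from median volumes on the last day.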

[14] = test system: HCT-116; experiment: Antitumor activity against human HCT-116 cells xenografted in BomTac:NMRI-Foxn1nu mouse assessed as T/C at 15 mg/kg, iv administered twice a week upto 6 weeks relative to control; assay type: functional; in short: as §3
[15] = test system: HCT-116; experiment: Antitumor activity against human HCT-116 cells xenografted in BomTac:NMRI-Foxn1nu mouse assessed as T/C at 20 mg/kg, iv administered once a week upto 6 weeks relative to control; assay type: functional; in short: as §3
[16] = test system: HCT-116; experiment: Antitumor activity against human HCT-116 cells xenografted in BomTac:NMRI-Foxn1nu mouse assessed as T/C at 30 mg/kg, iv administered once a week upto 6 weeks relative to control; assay type: functional; in short: as §3
[17] = test system: HCT-116; experiment: Antitumor activity against human HCT-116 cells xenografted in BomTac:NMRI-Foxn1nu mouse assessed as T/C at 25 mg/kg, po administered twice a week upto 6 weeks relative to control; assay type: functional; in short: as §3
[18] = test system: HCT-116; experiment: Antitumor activity against human HCT-116 cells xenografted in BomTac:NMRI-Foxn1nu mouse assessed as T/C at 7 mg/kg, po administered daily upto 6 weeks relative to control; assay type: functional; in short: as §3
[19] = AUC (0 to 24 hrs) in human HCT-116 cells xenografted in BomTac:NMRI-Foxn1nu mouse at 20 mg/kg, iv administered twice a week upto 6 weeks by HPLC-MS/MS analysis; assay type: ADME, organism-based; conditions: in vivo, 1008 h
[20] = AUC (0 to 24 hrs) in human HCT-116 cells xenografted in BomTac:NMRI-Foxn1nu mouse at 15 mg/kg, iv administered twice a week upto 6 weeks by HPLC-MS/MS analysis; assay type: ADME, organism-based; conditions: in vivo, 1008 h
[21] = AUC (0 to 24 hrs) in human HCT-116 cells xenografted in BomTac:NMRI-Foxn1nu mouse at 20 mg/kg, iv administered once a week upto 6 weeks by HPLC-MS/MS analysis; assay type: ADME, organism-based; conditions: in vivo, 1008 h
[22] = AUC (0 to 24 hrs) in human HCT-116 cells xenografted in BomTac:NMRI-Foxn1nu mouse at 25 mg/kg, po administered twice a week upto 6 weeks by HPLC-MS/MS analysis; assay type: ADME, organism-based; conditions: in vivo, 1008 h
[23] = test system: Mus musculus; experiment: Antitumor against human CXB1 cells xenografted in BomTac:NMRI-Foxn1nu mouse assessed as suppression in tumor growth at 15 mg/kg, iv administered once a week on consecutive days; assay type: functional, organism-based; conditions: CXB1 cell, in the assay text read “twice a week” for “once a week”; in short: as §3
[24] = test system: HCT-116; experiment: Antitumor activity against human HCT-116 cells xenografted in BomTac:NMRI-Foxn1nu mouse assessed as the number of apoptotic cells in small intestine at 40 mg/kg, iv; assay type: functional, organism-based
In short: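 Female nude mice bore s.c. HCT 116 tumors (~200 mm³) and received a single i.v. 40 mg/kg dose or vehicle (n=3 per group per time). Tumor, small intestine and large intestine were taken at 6, 24 and 48 h. Frozen sections were stained for pSer10 histone H3 (immunoperoxidase) or by TUNEL. Positive area was calculated as % of tumor cell area; Student's t test.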

EC50 [1]: 23 nM | EC50 [3]: 32 nM | Cmax [6]: 11.9 µM | Tmax [7]: 6.7 h | bioavailability [8]: 55% | half-life [9]: 46 h | Tmax [10]: 1.7 h | bioavailability [11]: 41% | bioavailability [12]: 53% | AUC [19]: 66 µM·h | AUC [20]: 37 µM·h | AUC [21]: 40 µM·h | AUC [22]: 43 µM·h
SMILES: CC[C@@H]1C(=O)N(C)c2cnc(Nc3ccc(C(=O)N[C@H]4CC[C@H](N5CCN(CC6CC6)CC5)CC4)cc3OC)nc2N1C(C)C [VOLASERTIB]
EC50 [2]: 15 nM | Activity [4]: Active | Activity [5]: Active | T/C [13]: 1% | T/C [14]: 1% | T/C [15]: 9% | T/C [16]: 3% | T/C [17]: 2% | T/C [18]: 3% | Activity [23]: Active | Activity [24]: inactive
